Measured values: ChEMBL document CHEMBL1177865, “Synthesis and anticancer activity of some novel 2-substituted benzimidazole derivatives” (Eur J Med Chem, 2010)
≈ marks a conversion by molar mass, not a printed value.

Assays:
Type in all cases: functional, cell-based
MCF7 = assay: Cytotoxicity against human MCF7 cells after 48 hrs by sulforhodamine B assay; conditions: MCF7, 48 h
How it was run: (§1)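 Cells seeded at 10^4 per well and allowed to attach for 24 h, then exposed to compound at 0, 1, 2.5, 5 and 10 μg/ml, triplicate wells per dose, 48 h at 37 °C, 5% CO2. Fixed, stained with sulforhodamine B, excess dye removed with acetic acid, bound dye dissolved in Tris EDTA, absorbance read. IC50 (μg/ml, 50% survival reduction) taken from triplicate dose–response curves.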

HCT-116 = assay: Cytotoxicity against human HCT116 cells after 48 hrs by sulforhodamine B assay; conditions: HCT-116, 48 h; how it was run: as §1
HepG2 = assay: Cytotoxicity against human HepG2 cells after 48 hrs by sulforhodamine B assay; conditions: HepG2, 48 h; how it was run: as §1

SMILES	IC50 (MCF7) [µg/mL]	IC90 (MCF7) [µg/mL]	IC50 (HCT-116) [µg/mL]	IC90 (HCT-116) [µg/mL]	IC50 (HepG2) [µg/mL]	IC90 (HepG2) [µg/mL]
COc1ccccc1C1=CS/C(=C(\C#N)c2nc3cc(C(=O)O)ccc3[nH]2)N1c1ccc(Br)cc1	2.85 (≈ 5.23 µM)	13.2 (≈ 24.3 µM)	3.75 (≈ 6.88 µM)	12.1 (≈ 22.1 µM)	3.16 (≈ 5.79 µM)	9.31 (≈ 17.1 µM)
Nc1c(-c2nc3cc(C(=O)O)ccc3[nH]2)sc(=S)n1Cc1ccccc1	3.51 (≈ 9.18 µM)	14.1 (≈ 36.8 µM)	4.23 (≈ 11.1 µM)	14 (≈ 36.7 µM)	0.55 (≈ 1.44 µM)	7.53 (≈ 19.7 µM)
N#C/C(=C\c1ccc(F)cc1)c1nc2cc(Cl)ccc2[nH]1	3.41 (≈ 11.5 µM)	13.3 (≈ 44.8 µM)	8.4 (≈ 28.2 µM)	14.8 (≈ 49.8 µM)	0.55 (≈ 1.85 µM)	7.62 (≈ 25.6 µM)
N#CC(=C1CCCCC1)c1nc2cc(C(=O)O)ccc2[nH]1	2.15 (≈ 7.64 µM)	11.7 (≈ 41.6 µM)	8.25 (≈ 29.3 µM)	14.2 (≈ 50.4 µM)	1.65 (≈ 5.87 µM)	8.61 (≈ 30.6 µM)
N#C/C(=C1\SCC(=O)N1c1ccccc1)c1nc2cc(Cl)ccc2[nH]1	2.83 (≈ 7.71 µM)	12.6 (≈ 34.4 µM)	3.72 (≈ 10.1 µM)	12 (≈ 32.8 µM)	0.93 (≈ 2.54 µM)	7.89 (≈ 21.5 µM)
N#C/C(=C1\SCCCN1c1ccccc1)c1nc2cc(C(=O)O)ccc2[nH]1	4.04 (≈ 10.7 µM)	15 (≈ 39.9 µM)	9.39 (≈ 24.9 µM)	14.7 (≈ 39.1 µM)	1.87 (≈ 4.97 µM)	8.8 (≈ 23.4 µM)
N#C/C(=C1\SC(=O)CN1C1CCCCC1)c1nc2cc(C(=O)O)ccc2[nH]1	3.83 (≈ 10 µM)	15 (≈ 39.3 µM)	5.52 (≈ 14.4 µM)	14.1 (≈ 36.9 µM)	1.35 (≈ 3.53 µM)	9.15 (≈ 23.9 µM)
COc1cccc2c1C(=O)c1c(O)c3c(c(O)c1C2=O)C[C@@](O)(C(=O)CO)C[C@@H]3O[C@H]1C[C@H](N)[C@H](O)[C@H](C)O1 [DOXORUBICIN]	–	8.77 (≈ 16.1 µM)	0.65 (≈ 1.2 µM)	7.32 (≈ 13.5 µM)	0.59 (≈ 1.09 µM)	6.82 (≈ 12.5 µM)
